Measured values taken from ChEMBL document CHEMBL4196061, “Novel topoisomerase I inhibitors. Syntheses and biological evaluation of phosphorus substituted quinoline derivates with antiproliferative activity” (Eur J Med Chem, 2018).

What was measured:
[1] = target: T1, DNA topoisomerase 1 (Homo sapiens) (UniProt P11387); test: (§1) Inhibition of recombinant human topoisomerase 1-mediated DNA relaxation expressed in Saccharomyces cerevisiae TopI null strain RS190 at 10 uM using negatively supercoiled pUC18 as substrate pretreated with enzyme for 15 mins followed by substrate addition measured after 3 mins by agarose gel electrophoresis
T1 sequence (whole entry): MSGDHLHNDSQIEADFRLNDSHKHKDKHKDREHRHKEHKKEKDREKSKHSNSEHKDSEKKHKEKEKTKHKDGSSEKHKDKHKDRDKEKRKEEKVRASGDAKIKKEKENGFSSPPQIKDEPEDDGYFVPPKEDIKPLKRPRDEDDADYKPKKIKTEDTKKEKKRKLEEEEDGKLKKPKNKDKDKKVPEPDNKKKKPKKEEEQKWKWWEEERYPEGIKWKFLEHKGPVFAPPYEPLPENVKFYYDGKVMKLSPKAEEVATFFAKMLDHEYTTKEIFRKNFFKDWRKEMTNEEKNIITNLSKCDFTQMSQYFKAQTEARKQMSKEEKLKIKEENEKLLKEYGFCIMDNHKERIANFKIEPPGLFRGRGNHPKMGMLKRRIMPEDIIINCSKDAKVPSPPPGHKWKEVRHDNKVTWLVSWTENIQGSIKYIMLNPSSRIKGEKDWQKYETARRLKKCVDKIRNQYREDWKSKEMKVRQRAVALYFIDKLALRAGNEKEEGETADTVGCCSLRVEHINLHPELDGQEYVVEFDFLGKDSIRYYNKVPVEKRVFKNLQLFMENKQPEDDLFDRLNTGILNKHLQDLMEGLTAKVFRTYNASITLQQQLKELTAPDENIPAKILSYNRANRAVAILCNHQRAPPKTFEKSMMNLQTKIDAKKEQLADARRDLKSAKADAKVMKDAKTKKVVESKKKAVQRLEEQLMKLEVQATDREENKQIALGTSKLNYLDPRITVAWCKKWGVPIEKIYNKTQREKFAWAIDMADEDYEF
In short: (§2)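 Human TopI was expressed from pHT143 (GAL promoter) in yeast RS190 and affinity-purified. Reactions used 110 ng/µL TopI and 0.5 µg supercoiled pUC18 in 20 µl buffer (20 mM Tris–HCl, 0.1 mM Na2EDTA, 10 mM MgCl2, 50 µg/mL acetylated BSA, 150 mM KCl, pH 7.5). Drug was mixed with enzyme before DNA was added, and reactions were stopped with SDS. Products were resolved on 1% agarose in TBE and stained with gel red.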

[2] = target: T1, DNA topoisomerase 1 (Homo sapiens); test: as §1, with “80” for “10”, “15 secs” for “3 mins”; in short: as §2
[3] = target: T1, DNA topoisomerase 1 (Homo sapiens); test: as §1, with “60” for “10”; in short: as §2
HEK293 = test: Antiproliferative activity against human HEK293 cells after 48 hrs by CCK-8 assay; conditions: HEK293, 48 h
[4] = target: T1, DNA topoisomerase 1 (Homo sapiens); test: as §1, with “80” for “10”; in short: as §2
A549 = test: Antiproliferative activity against human A549 cells after 48 hrs by CCK-8 assay; assay type: functional, cell-based; conditions: A549, 48 h
In short: (§3)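 Cells seeded at 2-4 x 10^3 per well and grown overnight in 0.1 mL medium with 10% FBS at 37 °C under 5% CO2. Drugs were added on day 2 and cells incubated 48 h. CCK-8 was then added for 2 h at 37 °C and absorbance read at 450 nm. IC50 values were reported.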

[5] = target: T1, DNA topoisomerase 1 (Homo sapiens); test: as §1, with “80” for “10”, “1 min” for “3 mins”; in short: as §2
[6] = target: T1, DNA topoisomerase 1 (Homo sapiens); test: as §1, with “20” for “10”; in short: as §2
SK-OV-3 = test: Antiproliferative activity against human SKOV3 cells after 48 hrs by CCK-8 assay; assay type: functional, cell-based; conditions: SK-OV-3, 48 h; in short: as §3
MRC5 = test: Antiproliferative activity against human MRC5 cells after 48 hrs by CCK-8 assay; assay type: cell-based; conditions: MRC5, 48 h; in short: as §3
[7] = target: T1, DNA topoisomerase 1 (Homo sapiens); test: as §1, with “40” for “10”; in short: as §2

SMILES	inhibition [1] [%]	inhibition [2] [%]	inhibition [3] [%]	inhibition [4] [%]	IC50 (A549) [µM]	inhibition [5] [%]	inhibition [6] [%]	IC50 (SK-OV-3) [µM]	inhibition [7] [%]	IC50 (HEK293) [µM]	IC50 (MRC5) [µM]
FC(F)(F)c1ccc(-c2cc(-c3ccccc3)c3cccc(P(=S)(c4ccccc4)c4ccccc4)c3n2)cc1	8	81	24	81	> 50	81	10	> 50	18	> 50	> 50
S=P(c1ccccc1)(c1ccccc1)c1cccc2c1N[C@H](c1ccc3ccccc3c1)C[C@@H]2c1ccccc1	15	76	28	76	0.27	76	16	> 50	19	> 50	> 50
O=P(c1ccccc1)(c1ccccc1)c1cccc2c1N[C@H](c1ccccn1)C[C@@H]2c1ccccc1	19	92	34	76	3.8	85	19	19.1	24	14.8	> 50

Stronger by IC50 (A549), values ahead:

inhibition [1] [%]	inhibition [2] [%]	inhibition [3] [%]	inhibition [4] [%]	IC50 (A549) [µM]	inhibition [5] [%]	inhibition [6] [%]	IC50 (SK-OV-3) [µM]	inhibition [7] [%]	SMILES	IC50 (HEK293) [µM]	IC50 (MRC5) [µM]
0	80	22	76	0.11	79	16	> 50	17	Cc1ccc([C@H]2C[C@@H](c3ccccc3)Nc3c2cccc3P(c2ccccc2)c2ccccc2)cc1	> 50	> 50
0	78	20	75	0.08	75	0	> 50	0	Fc1ccc([C@H]2C[C@@H](c3ccc(F)cc3)Nc3c2cccc3P(c2ccccc2)c2ccccc2)cc1	> 50	> 50
